Results reported in ChEMBL document CHEMBL2429759, “Anti-tumor activity evaluation of novel chrysin-organogermanium(IV) complex in MCF-7 cells” (Bioorg Med Chem Lett, 2013).
Calls of active or inactive are those of the source. The calls are words filed in the database; no cut-off is given here.

Key:
HepG2 [1] = experiment: Growth inhibition of human HepG2 cells by MTT assay; assay type: functional, cell-based
COLO 205 [2] = experiment: Growth inhibition of human COLO205 cells at 30 ug/ml by MTT assay; assay type: functional
MCF7 [3] = experiment: Disruption of microfilament organization in human MCF7 cells at 10 ug/ml by immunofluorescence analysis; assay type: functional, cell-based
MCF7 [4] = experiment: Growth inhibition of human MCF7 cells at 20 ug/ml by MTT assay; assay type: functional
HepG2 [5] = experiment: Growth inhibition of human HepG2 cells at 30 ug/ml by MTT assay; assay type: functional
MCF7 [6] = experiment: Induction of apoptosis in human MCF7 cells assessed as segmentation of nuclei at 10 ug/ml by DAPI staining-based immunofluorescence analysis relative to control; assay type: functional, cell-based
Outline: (§1)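 Nuclear morphology of control and 10 μg/mL-treated MCF-7 cells visualised by DAPI staining under fluorescence microscopy.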

MCF7 [7] = experiment: Cell cycle arrest in human MCF7 cells assessed as accumulation at G2/M phase at 10 ug/ml after 24 hrs by propidium iodide staining-based flow cytometry (reference value: 7.43 +/- 0.98%); assay type: functional
MCF7 [8] = experiment: Growth inhibition of human MCF7 cells at 5 ug/ml by MTT assay; assay type: functional
MCF7 [9] = experiment: Induction of apoptosis in human MCF7 cells assessed as early apoptotic cells at 20 ug/ml after 24 hrs by annexin-V FITC/propidium iodide staining-based flow cytometry (reference value: 0.5%); assay type: functional, cell-based
Outline: (§2)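 Apoptosis in MCF-7 after 24 h exposure to 5, 10 or 20 μg/mL complex; annexin-V-FITC/PI staining with flow cytometry. Quadrants: Q3 live, Q4 apoptotic, Q2 necrotic or late apoptotic.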

MCF7 [10] = experiment: Cell cycle arrest in human MCF7 cells assessed as accumulation at G2/M phase at 20 ug/ml after 24 hrs by propidium iodide staining-based flow cytometry (reference value: 7.43 +/- 0.98%); assay type: functional
MCF7 [11] = experiment: Disruption of cell morphology in human MCF7 cells assessed as deformed shrunk cell tails at 10 ug/ml by atomic force microscopy relative to control; assay type: functional, cell-based
Outline: (§3)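 AFM high-resolution topography and force measurements on control MCF-7 cells and cells treated with 10 μg/mL complex, assessing surface ultrastructure, rigidity and tip-cell adhesion force.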

MCF7 [12] = experiment: Growth inhibition of human MCF7 cells at 30 ug/ml by MTT assay; assay type: functional
MCF7 [13] = experiment: Disruption of cell integrity in human MCF7 cells at 10 ug/ml by immunofluorescence analysis; assay type: functional, cell-based
Outline: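 MCF-7 cells treated with complex at various concentrations; α-tubulin stained with Tubulin-Tracker red and fibre network imaged by immunofluorescence microscopy.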

MCF7 [14] = experiment: Induction of apoptosis in human MCF7 cells assessed as necrotic cells at 10 ug/ml after 24 hrs by annexin-V FITC/propidium iodide staining-based flow cytometry (reference value: 0.3%); assay type: functional, cell-based; outline: as §2
MCF7 [15] = experiment: Induction of apoptosis in human MCF7 cells assessed as early apoptotic cells at 5 ug/ml after 24 hrs by annexin-V FITC/propidium iodide staining-based flow cytometry (reference value: 0.5%); assay type: functional, cell-based; outline: as §2
MCF7 [16] = experiment: Induction of apoptosis in human MCF7 cells assessed as disruption of mitochondrial membrane potential measured as mean fluorescence intensity at 20 ug/ml by rhodamine 123 staining-based flow cytometry (reference value: 3094 no unit); assay type: functional, cell-based
MCF7 [17] = experiment: Antimigratory activity against human MCF7 cells at 2.5 to 20 ug/ml after 24 hrs by wound-healing assay; assay type: functional, cell-based
Outline: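 Scratch wound-healing: monolayers wounded with a p200 pipette tip, kept with or without complex; images taken at 0 and 24 h; reference lines drawn equidistant.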

MCF7 [18] = experiment: Induction of apoptosis in human MCF7 cells assessed as late apoptotic cells at 5 ug/ml after 24 hrs by annexin-V FITC/propidium iodide staining-based flow cytometry (reference value: 1.0%); assay type: functional, cell-based; outline: as §2
MCF7 [19] = experiment: Induction of apoptosis in human MCF7 cells assessed as late apoptotic cells at 10 ug/ml after 24 hrs by annexin-V FITC/propidium iodide staining-based flow cytometry (reference value: 1.0%); assay type: functional, cell-based; outline: as §2
MCF7 [20] = experiment: Induction of apoptosis in human MCF7 cells assessed as necrotic cells at 20 ug/ml after 24 hrs by annexin-V FITC/propidium iodide staining-based flow cytometry (reference value: 0.3%); assay type: functional, cell-based; outline: as §2
MCF7 [21] = experiment: Induction of apoptosis in human MCF7 cells assessed as late apoptotic cells at 20 ug/ml after 24 hrs by annexin-V FITC/propidium iodide staining-based flow cytometry (reference value: 1.0%); assay type: functional, cell-based; outline: as §2
MCF7 [22] = experiment: Induction of apoptosis in human MCF7 cells assessed as intracellular ROS production measured as mean fluorescence intensity at 2.5 ug/ml using DCFH-DA staining-based flow cytometry (reference value: 101.50 no unit); assay type: functional, cell-based
MCF7 [23] = experiment: Induction of apoptosis in human MCF7 cells assessed as gatheration of condensed chromatin at periphery of nuclear membrane at 10 ug/ml by DAPI staining-based immunofluorescence analysis relative to control; assay type: functional, cell-based; outline: as §1
MCF7 [24] = experiment: Induction of apoptosis in human MCF7 cells assessed as viable cells at 10 ug/ml after 24 hrs by annexin-V FITC/propidium iodide staining-based flow cytometry (reference value: 98.1%); assay type: functional, cell-based; outline: as §2
MCF7 [25] = experiment: Cell cycle arrest in human MCF7 cells assessed as accumulation at G2/M phase at 5 ug/ml after 24 hrs by propidium iodide staining-based flow cytometry (reference value: 7.43 +/- 0.98%); assay type: functional
MCF7 [26] = experiment: Disruption of cell morphology in human MCF7 cells assessed as decrease in tip-cell adhesion force at 10 ug/ml by atomic force microscopy relative to control; assay type: functional, cell-based; outline: as §3
MCF7 [27] = experiment: Growth inhibition of human MCF7 cells by MTT assay; assay type: functional, cell-based
MCF7 [28] = experiment: Induction of apoptosis in human MCF7 cells assessed as caspase 9 activation at 20 ug/ml by fluorometric analysis (reference value: 100%); assay type: functional, cell-based
Outline: (§4)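 Caspase-3, -8 and -9 activities read fluorometrically in whole-cell extracts of treated MCF-7; mean ± standard deviation of three independent experiments.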

MCF7 [29] = experiment: Induction of apoptosis in human MCF7 cells assessed as intracellular ROS production measured as mean fluorescence intensity at 10 ug/ml using DCFH-DA staining-based flow cytometry (reference value: 101.50 no unit); assay type: functional, cell-based
MCF7 [30] = experiment: Induction of apoptosis in human MCF7 cells assessed as disruption of mitochondrial membrane potential measured as mean fluorescence intensity at 5 ug/ml by rhodamine 123 staining-based flow cytometry (reference value: 3094 no unit); assay type: functional, cell-based
MCF7 [31] = experiment: Growth inhibition of human MCF7 cells at 10 ug/ml by MTT assay; assay type: functional
MCF7 [32] = experiment: Induction of apoptosis in human MCF7 cells assessed as disruption of mitochondrial membrane potential measured as mean fluorescence intensity at 10 ug/ml by rhodamine 123 staining-based flow cytometry (reference value: 3094 no unit); assay type: functional, cell-based
MCF7 [33] = experiment: Induction of apoptosis in human MCF7 cells assessed as early apoptotic cells at 10 ug/ml after 24 hrs by annexin-V FITC/propidium iodide staining-based flow cytometry (reference value: 0.5%); assay type: functional, cell-based; outline: as §2
HepG2 [34] = experiment: Growth inhibition of human HepG2 cells at 5 ug/ml by MTT assay; assay type: functional
MCF7 [35] = experiment: Induction of apoptosis in human MCF7 cells assessed as caspase 8 activation at 20 ug/ml by fluorometric analysis (reference value: 100%); assay type: functional, cell-based; outline: as §4
HepG2 [36] = experiment: Growth inhibition of human HepG2 cells at 20 ug/ml by MTT assay; assay type: functional
MCF7 [37] = experiment: Cell cycle arrest in human MCF7 cells assessed as accumulation at G2/M phase at 2.5 ug/ml after 24 hrs by propidium iodide staining-based flow cytometry (reference value: 7.43 +/- 0.98%); assay type: functional
MCF7 [38] = experiment: Induction of apoptosis in human MCF7 cells assessed as viable cells at 5 ug/ml after 24 hrs by annexin-V FITC/propidium iodide staining-based flow cytometry (reference value: 98.1%); assay type: functional, cell-based; outline: as §2
COLO 205 [39] = experiment: Growth inhibition of human COLO205 cells at 10 ug/ml by MTT assay; assay type: functional
MCF7 [40] = experiment: Induction of apoptosis in human MCF7 cells assessed as intracellular ROS production measured as mean fluorescence intensity at 5 ug/ml using DCFH-DA staining-based flow cytometry (reference value: 101.50 no unit); assay type: functional, cell-based
MCF7 [41] = experiment: Induction of apoptosis in human MCF7 cells assessed as viable cells at 20 ug/ml after 24 hrs by annexin-V FITC/propidium iodide staining-based flow cytometry (reference value: 98.1%); assay type: functional, cell-based; outline: as §2
MCF7 [42] = experiment: Induction of apoptosis in human MCF7 cells assessed as necrotic cells at 5 ug/ml after 24 hrs by annexin-V FITC/propidium iodide staining-based flow cytometry (reference value: 0.3%); assay type: functional, cell-based; outline: as §2
HepG2 [43] = experiment: Growth inhibition of human HepG2 cells at 10 ug/ml by MTT assay; assay type: functional
COLO 205 [44] = experiment: Growth inhibition of human COLO205 cells by MTT assay; assay type: functional, cell-based
COLO 205 [45] = experiment: Growth inhibition of human COLO205 cells at 5 ug/ml by MTT assay; assay type: functional
MCF7 [46] = experiment: Induction of apoptosis in human MCF7 cells assessed as caspase 3 activation at 20 ug/ml by fluorometric analysis (reference value: 100%); assay type: functional, cell-based; outline: as §4
COLO 205 [47] = experiment: Growth inhibition of human COLO205 cells at 20 ug/ml by MTT assay; assay type: functional

With “5-hydroxy-2-phenyl-7-(triphenylgermyloxy)-4H-chromen-4-one ethanol” the “growth inhibition (GI)” value (HepG2 [1]) was “Dose-dependent effect”, the growth inhibition (GI) (COLO 205 [2]) was 31.6% and the Activity (MCF7 [3]) was “Active”. The growth inhibition (GI) (MCF7 [4]) was 31.3%, the growth inhibition (GI) (HepG2 [5]) was 36.7% and the Activity (MCF7 [6]) was “Active”. It also gave an Activity (MCF7 [7]) of 24.5%, a growth inhibition (GI) (MCF7 [8]) of 7.01% and an Activity (MCF7 [9]) of 19.5%. For the same substance, the Activity (MCF7 [10]) was 30.9%, the Activity (MCF7 [11]) was “Active” and the growth inhibition (GI) (MCF7 [12]) was 42.1%. For the same substance, the Activity (MCF7 [13]) was “Active”, the Activity (MCF7 [14]) was 0.7% and the Activity (MCF7 [15]) was 1.5%. The Flu intensity (MCF7 [16]) was 1480, the Activity (MCF7 [17]) was “Active” and the Activity (MCF7 [18]) was 3.2%. For the same substance, the Activity (MCF7 [19]) was 6.2%, the Activity (MCF7 [20]) was 0.6% and the Activity (MCF7 [21]) was 5.4%. The Flu intensity (MCF7 [22]) was 87.1, the Activity (MCF7 [23]) was “Active” and the Activity (MCF7 [24]) was 88.1%. For the same substance, the Activity (MCF7 [25]) was 15.8%, the Activity (MCF7 [26]) was “Active” and the “growth inhibition (GI)” value (MCF7 [27]) was “Dose-dependent effect”. For the same substance, the Activity (MCF7 [28]) was 286%, the Flu intensity (MCF7 [29]) was 126 and the Flu intensity (MCF7 [30]) was 1980. For the same substance, the growth inhibition (GI) (MCF7 [31]) was 19.2%, the Flu intensity (MCF7 [32]) was 1370 and the Activity (MCF7 [33]) was 5.1%. For the same substance, the growth inhibition (GI) (HepG2 [34]) was 7.95%, the Activity (MCF7 [35]) was 181% and the growth inhibition (GI) (HepG2 [36]) was 31.1%. It also gave an Activity (MCF7 [37]) of 8.73%, an Activity (MCF7 [38]) of 94.9% and a growth inhibition (GI) (COLO 205 [39]) of 12.1%. The Flu intensity (MCF7 [40]) was 107, the Activity (MCF7 [41]) was 74.5% and the Activity (MCF7 [42]) was 0.5%. For the same substance, the growth inhibition (GI) (HepG2 [43]) was 20.3%, the “growth inhibition (GI)” value (COLO 205 [44]) was “Dose-dependent effect” and the growth inhibition (GI) (COLO 205 [45]) was 5.85%. For the same substance, the Activity (MCF7 [46]) was 214% and the growth inhibition (GI) (COLO 205 [47]) was 20.3%.
